Out of some 2,500 compounds screened, about 1,200 (48%) were called active.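 How the source made its calls: active means mean activation above the low control average plus 3 SD, as set in the primary screen (cut at about 12% in these data); inactive means the rest.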 So high a share suggests a set chosen from earlier hits. This is one part of the list.
target: Troponin I, cardiac muscle (Homo sapiens) + Troponin T, cardiac muscle (Homo sapiens) + Troponin C, slow skeletal and cardiac muscles (Homo sapiens) (UniProt P19429+P45379+P63316); assay: calcium sensitizers of cardiac thin filaments – biochemical, IANBD-TnC fluorescence, triplicate, confirmation (AID 504383); conditions: IANBD-labeled cardiac RTF, Ca2+ sensitivity fluorescence; at 7.2 µM; active compounds read high; scaled from EC20 to saturating calcium; tested at EC20 calcium, 0.472 mM;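 further: 0% = DMSO at 0.472 mM calcium and 100% = DMSO at 2.9 mM calcium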
Method in brief: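 System: Labelled thin filament complex | Technique: Filament fluorescence intensity | Benchmarks: Low control EC20 calcium, high control EC100 calcium | Timing: 15 min at 25 °C | Compound dosing: One dose, 7.2 µM nominal | Probe or stimulus: Ca2+ 0.472 mM, EC20 level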

Row | Structure (SMILES) | activation
1 | COc1ccc(CNCc2cccc(Cl)c2)cc1 | 4.73% (inactive)
2 | O=C1S/C(=C/c2ccc(N3CCOCC3)o2)C(=O)N1Cc1c(F)cccc1Cl | 17.9% (active)
3 | O=C(Cc1c(F)cccc1Cl)Nc1nccs1 | 1.97% (inactive)
4 | COc1ccc(C(=O)O)cc1S(=O)(=O)NCCc1ccccn1 | 5.17% (inactive)
5 | COC(=O)C1=COC(C)C2CN3CCc4c([nH]c5cc(OC)c(OC)cc45)C3CC12 (configuration not stated) | 15.2% (active)
6 | CC(C)CN(C(=O)CCCc1nc2ccccc2c(=O)[nH]1)c1c(N)n(Cc2ccccc2)c(=O)[nH]c1=O | 8.94% (inactive)
7 | COc1ccc(/C=C2\CC/C(=C\c3ccc(OC)cc3OC)C2=O)c(OC)c1 | 50.4% (active)
8 | N#C/C(=C/c1ccc(N2CCCCCC2)o1)c1cccc(F)c1 | 99.3% (active)
9 | Cc1ccc(NC(=O)CN(C)c2ccc(S(=O)(=O)N3CCCC3)cn2)cc1 | 94.3% (active)
10 | Cc1ccccc1C(=O)c1cccn1CC(=O)NCCCN1CC(C)CC(C)C1 (configuration not stated) | 5.75% (inactive)
11 | Cc1ccc(C(=O)/C=C/c2cn(CC(O)CN3CCOCC3)c3ccccc23)cc1 (configuration not stated) | -2.05% (inactive)
12 | O=C1NCCCCC1NS(=O)(=O)c1cccc(C(F)(F)F)c1 (configuration not stated) | 7.86% (inactive)
13 | CCCCC1=CC2=C(c3ccco3)C(=O)C(C)(OC(=O)c3ccc(OC)cc3)C(=O)C2=CN1CCc1ccccn1 (configuration not stated) | 25.8% (active)
14 | CC(=O)Nc1ccc(S(=O)(=O)N2CCN3CCCC3C2)cc1 (configuration not stated) | 6.53% (inactive)
15 | CCCCC1OC2(C)OC(=N)C1(C#N)C(C#N)(C#N)C2c1ccccc1 (configuration not stated) | 8.3% (inactive)
16 | Cc1cc(NC(=O)COC(=O)C(Cc2ccccc2)NC(=O)c2ccco2)no1 (configuration not stated) | 39.2% (active)
17 | CCN1/C(=C\c2ccc3cc(C)ccc3[n+]2CC)Sc2cc(C)c(C)cc21 | 6.91% (inactive)
18 | CSCC(O)Cn1[nH]c(=O)c2cc(Cl)c(Cl)cc2c1=O (configuration not stated) | 8.73% (inactive)
19 | Cc1nc([N+](=O)[O-])c(Br)n1CC(=O)c1ccc2ccccc2c1 | 10.5% (inactive)
20 | COC(=O)C1=C(CSc2nc3c(cc2C#N)CN(C)CC3)OC(N)=C(C#N)C1c1ccc(F)cc1 (configuration not stated) | -0.37% (inactive)
21 | O=C(c1ccc(F)cc1)N1CCN=C1c1ccccc1 | 9.85% (inactive)
22 | O=C(COC(=O)c1ccc(S(=O)(=O)N2CCCC2)cc1)NCc1ccco1 | 11.6% (active)
23 | NC(=O)c1ccccc1N/C=C/C(=O)c1ccc(Cl)cc1Cl | 19% (active)

Row | Structure (SMILES) | activation
24 | Cc1ccc(/C=C2/SC(=O)NC2=S)o1 | 29.6% (active)
25 | CCN(C(=O)c1cc2ccccc2oc1=O)c1ccccc1 | 8.22% (inactive)
26 | N#Cc1cccc(NC(=O)CSc2ccc3c4c(cccc24)C(=O)c2ccccc2-3)c1 | 15.7% (active)
27 | O=C(O)c1cccc2c1C(=O)c1ccc(N3CCCC3)cc1S2(=O)=O | 6.28% (inactive)
28 | O=c1ccc2c(-c3ccccc3)c3ccc(O)cc3oc-2c1 | 88.1% (active)
29 | CC(=O)Oc1ccc(NC(=O)Cc2ccccc2)c(C(=O)O)c1 | 34.2% (active)
30 | Cc1ccc(C2NC(=O)c3c(sc4c3CCN(C)C4)N2)s1 (configuration not stated) | 5.94% (inactive)
31 | CCOC(=O)c1sc2nc(C)nc(SCC(=O)NC3CCS(=O)(=O)C3)c2c1C (configuration not stated) | 32.3% (active)
32 | COc1ccc(NC(=O)c2cccc(-c3ccc(O)cc3)c2)cn1 | 2.76% (inactive)
33 | COc1cc(NC(=O)CSc2ccccc2)c(C(=O)O)cc1OC | 23.2% (active)
34 | CCN1C(=O)[C@@H]2[C@@H](c3ccc(-c4cccc(Cl)c4)cc3)N3CCC[C@@]3(C(=O)OC)[C@@H]2C1=O | 14% (active)
35 | NC(=O)c1c(N)sc2c1CCCCC2 | 7.59% (inactive)
36 | CC(OC(=O)c1c2c(nc3ccccc13)/C(=C\c1ccc3c(c1)OCO3)CCC2)C(=O)Nc1ccc(S(N)(=O)=O)cc1 (configuration not stated) | 3.14% (inactive)
37 | COc1ccc(-n2nc3c(N4CCC(C(=O)NCc5ccco5)CC4)nnc(C)c3c2C)cc1 | 4.51% (inactive)
38 | Clc1ccccc1/C=N/NC1=Nc2cccc3cccc1c23 | 5.59% (inactive)
39 | C/C(=N\Nc1nccnc1Cl)c1ccc(Cl)c(Cl)c1 | 5.84% (inactive)
40 | Cc1ccc(/C=C/c2ccc(N(C)C)cc2)[n+](C)c1 | 9.58% (inactive)
41 | FC(F)(F)c1ccc(-c2nc(=S)[nH][nH]2)cc1 | 8.3% (inactive)
42 | O=C(Cc1cccs1)N1CCN(S(=O)(=O)c2cc(Cl)ccc2Cl)CC1 | 13.5% (active)
43 | Oc1ccccc1C=NN=Cc1c(O)ccc2ccccc12 | 6.43% (inactive)
44 | O=C1CCC(=O)N(O)CCCCCNC(=O)CCC(=O)N(O)CCCCNC(=O)CCC(=O)N(O)CCCCCN1 | 1.89% (inactive)
45 | O=C(OCCN1C(=O)c2cccc3c(N4CCOCC4)ccc(c23)C1=O)c1ccccc1Cl | 13.6% (active)
46 | COC(=O)C1=COC(C)C2CN3CCc4c([nH]c5ccccc45)C3CC12 (configuration not stated) | 12.5% (active)

Row | Structure (SMILES) | activation
47 | Cc1cc(NC(=O)/C(C#N)=C/c2ccc(-c3ccc(SC(F)F)cc3)o2)n(-c2ccccc2)n1 | 659% (active)
48 | Cc1ccccc1C(=O)NCCCc1ccccc1 | 0.23% (inactive)
49 | C=CCN1C(=O)C(Cc2cccc(Cl)c2)S/C1=N/N=C/c1ccco1 (configuration not stated) | 6.48% (inactive)
50 | CCOC(=O)c1ccc(N=c2sc(C(=O)OC)cc(=O)n2CCCN2CCOCC2)cc1 | 4.75% (inactive)
51 | COC(=O)CNC(=O)COC(=O)c1cc(F)c(F)cc1Cl | 7.53% (inactive)
52 | Cc1ccc(CNC(=O)c2ccc(S(=O)(=O)N3CCCCC3)cc2)cc1 | 6.31% (inactive)
53 | S=C1NC2=C(CCC/C2=C\c2ccccc2)C(c2ccccc2)N1 (configuration not stated) | 8.03% (inactive)
54 | CCCN1C(=O)S/C(=C/c2ccc(N3CCOCC3)o2)C1=O | 94.3% (active)
55 | CCOc1ccc(NC(=O)COC(=O)CCN2C(=O)C3CC=CCC3C2=O)cc1OCC (configuration not stated) | 8.79% (inactive)
56 | Cc1noc(C)c1NC(=O)N(C)C[C@H]1Oc2c(NS(=O)(=O)c3cccs3)cccc2C(=O)N([C@H](C)CO)C[C@@H]1C | 4.83% (inactive)
57 | O=C(O)c1cc(NCc2ccc(F)cc2)ccc1N1CCOCC1 | 91.3% (active)
58 | NC(=O)c1ccc(NC(=O)COC(=O)c2c3c(nc4ccccc24)/C(=C\c2ccc4c(c2)OCO4)CCC3)cc1 | 11.7% (active)
59 | COc1ccc(/C=N/NC(=O)c2cccc([N+](=O)[O-])c2)cc1O | 15.3% (active)
60 | CN(C)c1ccc(/C=C/c2cc[n+](C)cc2)cc1 | 28.1% (active)
61 | CC1CN/C(=C\C(=O)c2ccc(Br)cc2)C(=O)N1 (configuration not stated) | 2.08% (inactive)
62 | CC(C)(Cc1cccc(CC(C)(C)C(=O)O)c1)C(=O)O | 12% (active)
63 | CC(Sc1nnc(NCc2ccccc2)s1)C(=O)Nc1ccc2c(c1)C(=O)c1ccccc1C2=O (configuration not stated) | 137% (active)
64 | N=c1oc2ccccc2cc1-c1nc(-c2ccccc2)cs1 | 4.19% (inactive)
65 | CCCNC(=S)N1CCC(NC(=O)C23CC4CC(CC(C4)C2)C3)CC1 | 8.77% (inactive)
66 | CC(=O)Nc1ccc(N=Cc2nc(-c3ccc(C)cc3)oc2O)cc1 | 33.1% (active)
67 | CCOP(=O)(OCC)/C(=N/OC(=O)c1ccc(OC)cc1)C(N)=O | 11.7% (active)
